Screens: PubChem BioAssay, Broad Institute
T cruzi growth-1: inhibitors of T. cruzi proliferation | T. cruzi beta-gal in NIH3T3, GalScreen luminescence, 90 h | inhibition, % at 8.34 µM | hit rate 5.9% among 77,000;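 active = mean inhibition above about 93%, with at least 55% of replicates each passing it, limit read from the data, passing the limit was not always enough; inconclusive = only one of those two conditions holds; inactive = neither condition holds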
GASC1 inh: blocks human GASC-1 (KDM4C) demethylase activity; Q9H3R0; GST-KDM4C 2-372, H3K9me3 peptide, LANCE TR-FRET; inhibition, % at 12.5 µM; hit rate 0.15% among 96,000; AID 720574;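 active = mean replicate inhibition above about 25%, with at least 55% of replicates also reaching it, limit read from the data, passing the limit was not always enough; inconclusive = only one of those two conditions met; inactive = neither condition met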
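Test system – GST-tagged GASC-1 (JMJD2C) catalytic fragment, aa 2-372 · Medium – HEPES buffer, pH 7.5, plus ascorbate · Reagent – H3K9me3 peptide with Fe(II)/2OG · Compound – one test concentration per compound · Timing – 30 min reaction, 60 min detection, RT · Technique – TR-FRET with Eu antibody and ULight streptavidin, EDTA stop · Read-out basis – inhibition from TR-FRET ratio decrease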
IDH1 mut inh: IDH1 R132H (human) inhibition. IDH1 R132H reductase, diaphorase/resazurin fluorescence, 60 min. inhibition, % at 10 µM. hit rate 0.18% among 70,000. AID 624101; in the data active = inhibition above about 34%; inconclusive = no clear call, values can overlap the other calls; inactive = below about 11%;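 also: 0% = DMSO and 100% = no enzyme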
Target sequence (O75874 whole entry R132H): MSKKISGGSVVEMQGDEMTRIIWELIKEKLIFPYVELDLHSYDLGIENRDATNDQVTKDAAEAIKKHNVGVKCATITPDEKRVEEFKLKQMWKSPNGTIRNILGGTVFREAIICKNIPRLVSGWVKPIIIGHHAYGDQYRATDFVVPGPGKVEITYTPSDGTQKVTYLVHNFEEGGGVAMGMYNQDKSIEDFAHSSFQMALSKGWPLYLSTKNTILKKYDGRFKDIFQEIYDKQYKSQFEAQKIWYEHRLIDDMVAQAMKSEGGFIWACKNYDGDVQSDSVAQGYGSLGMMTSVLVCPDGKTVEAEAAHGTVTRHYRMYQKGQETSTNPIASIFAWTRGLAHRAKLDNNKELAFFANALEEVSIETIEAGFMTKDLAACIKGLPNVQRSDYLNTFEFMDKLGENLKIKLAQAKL
T cruzi growth-2: inhibitors of T. cruzi proliferation. shares compounds with T cruzi growth-1. T. cruzi beta-gal in NIH3T3, GalScreen luminescence, 90 h. inhibition, % at 8.35 µM. hit rate 72% among 5,600. AID 651739;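 active = mean replicate inhibition above about 95% and at least 55% of replicates individually reaching it, limit read from the data; inconclusive = only one of the two criteria is met; inactive = neither criterion is met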
T cruzi growth-3: inhibitors of T. cruzi proliferation | T. cruzi beta-gal in NIH3T3, GalScreen luminescence, 90 h | hit rate 21% among 5,600 | shares compounds with T cruzi growth-1 | inhibition, % at 2.09 µM;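 active = mean inhibition above about 95%, with at least 55% of replicates also reaching it, limit read from the data; inconclusive = meets just one of the two conditions; inactive = meets neither condition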;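 also: plate controls were neutral control median for no effect and positive control median for full effect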
NIH3T3 tox: NIH/3T3 (mouse) viability loss. NIH/3T3 viability, CellTiter-Glo ATP luminescence, 90 h. shares compounds with T cruzi growth-1. cytotoxicity (signal decrease), % at 8.35 µM. AID 651742. hit rate 14% among 5,600;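 active = mean signal decrease across replicates above about 35% based on untreated-well scatter, with enough replicates individually passing, limit read from the data; inconclusive = no rule stated though some were filed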;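 also: 0% = median of neutral control wells and 100% = median of positive control wells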
NIH3T3 tox 2: cytotoxicity in mouse NIH/3T3 fibroblasts; shares compounds with T cruzi growth-1; NIH/3T3 viability, CellTiter-Glo ATP luminescence, 90 h; inhibition, % at 24.9 µM; hit rate 56% among 5,600; AID 651744;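 active = mean loss of cell viability signal at or above a set limit, and enough replicates individually reaching it; inconclusive = meets only the mean limit or only the replicate share; inactive = meets neither condition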;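 also: 0% = median of neutral control wells and 100% = median of positive control wells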
Numbers without * were called inactive; u = inconclusive; x = no result given. Only a selection was taken, and hits are over-represented in it overall.

SMILES	T cruzi growth-1	GASC1 inh	IDH1 mut inh	T cruzi growth-2	T cruzi growth-3	NIH3T3 tox	NIH3T3 tox 2
CCCN(C)C[C@@H]1OCCCC[C@@H](C)Oc2ccc(NC(=O)Nc3ccc(F)cc3)cc2C(=O)N([C@H](C)CO)C[C@H]1C	93	2	1	x	x	x	x
CCCC#Cc1ccc2c(c1)O[C@H](CN(C)Cc1ccc3c(c1)OCO3)[C@@H](C)CN([C@H](C)CO)S2(=O)=O	101*	-1	0	98*	92	26	106*
N#C[C@@H]1[C@H](c2ccc(C#Cc3ccccc3F)cc2)[C@H](CO)N1C(=O)C1CC1	100*	-1	x	102*	110*	23	44*
C[C@@H]1CN([C@H](C)CO)S(=O)(=O)c2ccc(C#CC3CCCC3)cc2O[C@H]1CN(C)C(=O)c1cccc(F)c1	123*	-1	x	101*	90	5	103*
C[C@@H]1CN([C@H](C)CO)S(=O)(=O)c2ccc(C#CC3CCCC3)cc2O[C@H]1CN(C)C(=O)Cc1ccncc1	120*	-3	x	101*	62	-4	99*
COc1ccc(CN(C)C[C@@H]2Oc3ccc(NC(=O)Nc4ccccc4)cc3CC(=O)N([C@H](C)CO)C[C@@H]2C)cc1	29	4	4	x	x	x	x
CC(C)NC(=O)N(C)C[C@H]1Oc2cc(C#C[C@H](C)O)ccc2S(=O)(=O)N([C@@H](C)CO)C[C@@H]1C	x	0	2	x	x	x	x
Cc1ccc(S(=O)(=O)N(C)C[C@@H]2OCCCC[C@H](C)Oc3ccc(NC(=O)Nc4ccc(C(F)(F)F)cc4)cc3C(=O)N([C@@H](C)CO)C[C@@H]2C)cc1	x	-1	1	x	x	x	x
COc1ccc(S(=O)(=O)N2C[C@H](O)COC[C@H]3O[C@@H](CC(=O)NCc4ccc(Cl)c(Cl)c4)CC[C@@H]32)cc1	98*	-1	x	100*	41	18	42*
COc1ccccc1C#Cc1cnc2c(c1)C(=O)N([C@@H](C)CO)C[C@H](C)[C@H](CN(C)C(=O)CC1CC1)O2	33	-1	0	x	x	x	x
COc1ccc(CN(C)C[C@@H]2Oc3ccc(NC(=O)CCCN(C)C)cc3C(=O)N([C@H](C)CO)C[C@H]2C)cc1	x	1	x	x	x	x	x
O=C(Nc1ccc(F)cc1)N1CCCCN2[C@H](CO)[C@@H](c3ccc(-c4ccncc4)cc3)[C@@H]2C1	17	-1	x	x	x	x	x
C[C@H](CO)N1C[C@H](C)[C@H](CN(C)S(=O)(=O)c2ccc(F)cc2)Oc2cc(C3=CCCCC3)ccc2S1(=O)=O	118*	-1	x	101*	105*	46*	62*
COc1ccc(NC(=O)N(C)C[C@H]2OCCCC[C@@H](C)Oc3ccc(NC(=O)C4CCCCC4)cc3C(=O)N([C@H](C)CO)C[C@H]2C)cc1	60	-1	x	x	x	x	x
Cc1ccc(S(=O)(=O)N[C@@H]2CC[C@@H](CC(=O)N3CCC(Cc4ccccc4)CC3)O[C@@H]2CO)cc1	111*	-1	0	110*	37	-33	35*
COc1ccc(NC(=O)N(C)C[C@H]2Oc3ccc(NS(=O)(=O)c4ccc(Cl)cc4)cc3C(=O)N([C@H](C)CO)C[C@H]2C)cc1	-52	1	1	x	x	x	x
CN(C)CC(=O)N1CCCCN2[C@H](C1)[C@@H](c1ccc(-c3cccnc3)cc1)[C@@H]2CO	65	0	x	x	x	x	x
O=C(N/N=C/c1ccc(-c2ccccc2)c(F)c1)c1ccccc1O	x	x	0	x	x	x	x
O=C(C[C@H]1CC[C@H]2[C@@H](COC[C@H](O)CN2Cc2ccc3c(c2)OCO3)O1)Nc1ccccc1	45	2	x	x	x	x	x
Cc1nn(C)cc1NC(=O)C[C@@H]1CC[C@H]2[C@@H](COc3ccc(NC(=O)Nc4cccc(Cl)c4)cc3C(=O)N2C)O1	57	2	x	x	x	x	x
COc1ccc(-c2noc(CCCN3C(=O)c4ccccc4C3=O)n2)cc1OC	x	x	0	x	x	x	x
COc1ccccc1CNC(=O)C[C@@H]1CC[C@H]2[C@@H](COC[C@@H](O)CN2Cc2cccc(-c3ccncc3)c2)O1	122*	0	x	82	93	48*	44*
Cc1ccc(S(=O)(=O)N(C)CC(=O)Nc2cc(Cl)ccc2Oc2ccccc2)cc1	x	x	1	x	x	x	x
O=C(NCC1CCCCC1)[C@H]1[C@H](CO)[C@H]2Cn3c(ccc(C4=CCCC4)c3=O)[C@@H]1N2C(=O)CC1CC1	19	-2	x	x	x	x	x
COc1ccccc1C(=O)Nc1ccc2c(c1)OC[C@@H](C)N(C(C)=O)C[C@@H](C)[C@@H](OC)CN(C)C2=O	9	1	0	x	x	x	x
SMILES	T cruzi growth-1	GASC1 inh	IDH1 mut inh	T cruzi growth-2	T cruzi growth-3	NIH3T3 tox	NIH3T3 tox 2
COc1ccc(CN(C)C[C@H]2Oc3ccc(NS(=O)(=O)c4ccc(C)cc4)cc3CC(=O)N([C@H](C)CO)C[C@@H]2C)cc1	x	2	-3	x	x	x	x
C/C=C/c1ccc2c(c1)O[C@@H](CN(C)C(=O)Nc1ccccc1)[C@@H](C)CN([C@H](C)CO)S2(=O)=O	22	1	-4	x	x	x	x
C[C@H]1CN([C@@H](C)CO)S(=O)(=O)c2ccc(-c3cccc(F)c3)cc2O[C@H]1CN(C)S(=O)(=O)c1ccc(F)cc1	118*	0	x	99*	108*	26	52*
O=C(CC1CC1)N1CC[C@H]2[C@H](CO)Nc3ccc(-c4cccc(F)c4)cc3[C@H]21	31	-2	x	x	x	x	x
CC(C)C#Cc1cnc2c(c1)C(=O)N([C@@H](C)CO)C[C@H](C)[C@H](CN(C)C(=O)Nc1ccc(F)cc1)O2	102*	-2	x	46	40	30	u
Cc1noc(C)c1S(=O)(=O)Nc1cccc2c1O[C@H](CN(C)Cc1ccc(C(=O)Nc3ccccc3N)cc1)[C@H](C)CN([C@H](C)CO)C2=O	x	-1	x	x	x	x	x
O=C(Nc1cccc(F)c1)N1CCCCN2[C@H](C1)[C@@H](c1ccc(-c3ccncc3)cc1)[C@@H]2CO	111*	-2	x	111*	70	-19	7
CC(C)NC(=O)N(C)C[C@H]1Oc2cc(-c3ccncc3)ccc2S(=O)(=O)N([C@H](C)CO)C[C@H]1C	109*	-2	6	68	28	4	32*
Cc1ccc(S(=O)(=O)Nc2ccc3c(c2)C(=O)N([C@@H](C)CO)C[C@H](C)[C@@H](CN(C)S(=O)(=O)c2ccc(Cl)cc2)OCCCC[C@H](C)O3)cc1	83	-1	3	x	x	x	x
CN1c2ccc(-c3ccccc3F)cc2[C@@H]2[C@@H](CCN2C(=O)c2ccccn2)[C@H]1CO	116*	1	x	106*	55	-1	24
C[C@H](CO)N1C[C@H](C)[C@H](CN(C)C(=O)Nc2ccccc2)Oc2ncc(-c3cccc(C(F)(F)F)c3)cc2C1=O	91	-1	x	x	x	x	x
COCC(=O)NC[C@H]1[C@H](c2ccc(C3=CCCC3)cc2)[C@H](CO)N1C(C)=O	u	2	x	-7	0	-21	-23
Cc1noc(C)c1NC(=O)Nc1cccc2c1O[C@@H](CN(C)S(=O)(=O)c1ccccc1)[C@@H](C)CN([C@@H](C)CO)C2=O	30	-2	x	x	x	x	x
CC(Oc1ccccc1)C(=O)Nc1cc([N+](=O)[O-])ccc1O (stereo not given)	x	x	0	x	x	x	x
